# Measured values taken from ChEMBL document CHEMBL1124977, “Synthesis of acyclic and dehydroaspartic acid analogues of Ac-Asp-Glu-OH and their inhibition of rat brain N-acetylated alpha-linked acidic dipeptidase (NAALA dipeptidase)” (J Med Chem, 1990).
# Residues, ends and D or L forms follow the SMILES beside them.
# How the values were obtained:
# [1] = molecular target: T1, Glutamate carboxypeptidase 2 (Rattus norvegicus, UniProt P70627); assay: Tested for Ac-Asp-[3,4-3H]-Glu-OH hydrolysis inhibitory activity against rat forebrain N-acetylated-alpha-linked acidic dipeptidase
# Method in brief: (§1)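 Ki used the same rat forebrain membrane assay (Hepes pH 7.4, NaCl, CoCl₂, radiometric ³H-Glu read-out). Substrate was 0.25, 0.5, 1.0, 2.0 and 5.0 μM. Inhibitor was tested at 0, IC50, and 2- and 4-fold above and below IC50. Lineweaver–Burk slopes were replotted against [inhibitor]. Ki equals the slope at 0 μM inhibitor divided by the replot slope. Ki was determined only when IC50 <100 μM.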
# [2] = molecular target: T1, Glutamate carboxypeptidase 2; assay: Concentration required for 50%inhibition of Ac-Asp-[3,4-3H]-Glu-OH hydrolysis against rat forebrain N-acetylated-alpha-linked acidic dipeptidase
# Method in brief: (§2)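 Enzyme source: "buffy coat" synaptic membranes from Sprague-Dawley rat (45–90 days) forebrain, washed in 0.1 M Hepes pH 7.4 and stored frozen. Inhibitor was tested at about 2- and 4-fold above and below the estimated IC50. Mean of three experiments ± SEM.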
# [3] = molecular target: T1, Glutamate carboxypeptidase 2; assay: Concentration required for 50%inhibition of Ac-Asp-[3,4-3H]-Glu-OH hydrolysis against rat forebrain N-Acetylated alpha-linked Dipeptidase (NAALA Dipeptidase); method in brief: as §2
# [4] = molecular target: T1, Glutamate carboxypeptidase 2; assay: Tested for Ac-Asp-[3,4-3H]-Glu-OH hydrolysis inhibitory activity against rat forebrain N-Acetylated alpha-linked Dipeptidase (NAALA Dipeptidase); method in brief: as §1
# T1 sequence (P70627 whole entry): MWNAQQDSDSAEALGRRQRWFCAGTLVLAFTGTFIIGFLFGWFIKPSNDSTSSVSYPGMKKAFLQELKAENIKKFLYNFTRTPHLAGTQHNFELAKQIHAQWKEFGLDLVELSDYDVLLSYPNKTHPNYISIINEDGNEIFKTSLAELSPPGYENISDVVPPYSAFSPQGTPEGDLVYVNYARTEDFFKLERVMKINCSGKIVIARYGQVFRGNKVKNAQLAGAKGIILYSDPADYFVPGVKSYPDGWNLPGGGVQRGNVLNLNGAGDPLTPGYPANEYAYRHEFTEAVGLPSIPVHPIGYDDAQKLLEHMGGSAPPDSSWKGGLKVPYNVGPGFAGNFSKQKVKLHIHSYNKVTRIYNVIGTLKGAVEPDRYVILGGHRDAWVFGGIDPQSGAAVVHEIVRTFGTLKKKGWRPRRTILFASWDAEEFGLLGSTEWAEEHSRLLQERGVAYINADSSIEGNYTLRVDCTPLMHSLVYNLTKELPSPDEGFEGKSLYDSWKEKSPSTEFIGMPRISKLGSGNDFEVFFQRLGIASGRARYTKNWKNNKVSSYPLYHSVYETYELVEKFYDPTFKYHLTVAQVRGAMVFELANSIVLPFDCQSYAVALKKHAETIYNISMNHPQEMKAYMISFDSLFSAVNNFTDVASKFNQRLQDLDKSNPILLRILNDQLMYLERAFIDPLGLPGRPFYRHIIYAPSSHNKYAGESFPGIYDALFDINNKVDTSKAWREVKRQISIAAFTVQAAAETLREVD
Ki [1] [µM],IC50 [2] [µM],IC50 [3] [µM],Ki [4] [µM],SMILES
0.9,2.5,–,–,O=C(O)CCC(=O)N[C@@H](CCC(=O)O)C(=O)O
41,83,–,–,O=C(O)/C=C\C(=O)N[C@@H](CCC(=O)O)C(=O)O
3.2,8,–,–,CC(=O)N[C@@H](CC(=O)O)CC(=O)N[C@@H](CCC(=O)O)C(=O)O
0.4,0.8,–,–,O=C(O)/C=C/C(=O)N[C@@H](CCC(=O)O)C(=O)O
–,200,–,–,CC(=O)N[C@@H](CC(=O)O)C(=O)N[C@@H](CCC(=O)O)CC(=O)O
8.5,–,15,–,CC(=O)N[C@H](CC(=O)O)C(=O)N[C@@H](CCC(=O)O)C(=O)O
–,250,–,–,CC(=O)N[C@@H](CC(=O)O)C(=O)N[C@@H](CC(=O)O)C(=O)O (Ac-Asp-Asp-OH)
–,193,–,–,CC(=O)N[C@@H](CCC(=O)O)C(=O)N[C@@H](CC(=O)O)C(=O)O (Ac-Glu-Asp-OH)
–,–,9,3.5,CC(=O)N[C@@H](CCC(=O)O)C(=O)N[C@@H](CCC(=O)O)C(=O)O (Ac-Glu-Glu-OH)
